# Source: ChEMBL document CHEMBL4364292, “Discovery of a Potent and Selective CCR4 Antagonist That Inhibits Treg Trafficking into the Tumor Microenvironment” (J Med Chem, 2019)
# Columns and labels:
# [1] = AUCinfinity in rat at 0.5 mg/kg, iv; type: ADME, organism-based; set-up: dose 0.5 mg/kg, route intravenous, time infinity; conditions: in vivo
# [2] = Hepatic clearance in rat at 0.5 mg/kg, iv; type: ADME, organism-based; conditions: in vivo
# [3] = target: T1, C-C chemokine receptor type 4 (Homo sapiens, UniProt P51679); test: Antagonist activity at human CCR4 expressed in rat chem-5 cells assessed as inhibition of CCL22-induced calcium flux measured at 2.5 secs time interval for 45 secs by fluorescence assay; type: functional, cell-based
# T1 sequence (P51679 whole entry): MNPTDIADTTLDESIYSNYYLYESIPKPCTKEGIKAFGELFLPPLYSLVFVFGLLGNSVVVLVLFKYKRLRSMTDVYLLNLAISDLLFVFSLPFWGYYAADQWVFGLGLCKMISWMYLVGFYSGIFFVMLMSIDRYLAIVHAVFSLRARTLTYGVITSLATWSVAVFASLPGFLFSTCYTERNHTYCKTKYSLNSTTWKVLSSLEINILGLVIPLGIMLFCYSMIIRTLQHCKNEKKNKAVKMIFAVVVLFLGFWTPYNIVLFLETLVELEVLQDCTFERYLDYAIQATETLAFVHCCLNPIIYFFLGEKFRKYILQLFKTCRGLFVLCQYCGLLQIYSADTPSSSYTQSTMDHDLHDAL
# Outline: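 Calcium flux functional readout of CCR4 antagonism, run without serum; IC50 reported.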
# [4] = Bioavailability in rat; type: ADME, organism-based; conditions: in vivo
# [5] = Bioavailability in mouse; type: ADME, organism-based; conditions: in vivo
# [6] = Volume of distribution at steady state in mouse; type: ADME, organism-based; conditions: in vivo, read-out: Vdss
# [7] = Stability in rat hepatocytes assessed as compound remaining incubated for 60 mins under shaking condition by LC-MS/MS analysis; type: ADME, cell-based, Hepatocyte; conditions: read-out: Stability
# Outline: (§1)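 Human and rat hepatocytes exposed to compound; percent parent remaining reported.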
# [8] = Stability in human hepatocytes assessed as compound remaining incubated for 60 mins under shaking condition by LC-MS/MS analysis; type: ADME, cell-based, Hepatocyte; conditions: read-out: Stability; outline: as §1
# [9] = Clearance in mouse; type: ADME, organism-based; conditions: in vivo
# [10] = Half-life in mouse; type: ADME, organism-based; conditions: in vivo
compound,measurement,setting,value
CC1CN(c2cnc3c(C(F)(F)F)nn(C(C)c4ccc(Cl)cc4Cl)c3n2)CCC1N1CCCCC1 (stereo not given),AUC(0-inf),[1],148 ng·h/mL
same,CLH,[2],56.7 mL/min/kg
same,IC50,[3],837 nM
Cc1nn(C(C)c2ccc(Cl)cc2Cl)c2nc(N3CCC(N4CCCCC4)C(C)C3)cnc12 (stereo not given),AUC(0-inf),[1],217 ng·h/mL
same,CLH,[2],38.3 mL/min/kg
same,IC50,[3],126 nM
Cc1nn([C@H](C)c2ccc(Cl)cc2Cl)c2nc(N3CC[C@H](N4CCC[C@H]4C)[C@H](C)C3)cnc12,IC50,[3],47 nM
Cc1nn([C@H](C)c2ccc(Cl)cc2Cl)c2nc(N3CC[C@H](N4CCC[C@H]4CCS(C)(=O)=O)[C@H](C)C3)cnc12,IC50,[3],104 nM
Cc1nn([C@H](C)c2ccc(Cl)cc2Cl)c2nc(N3CC[C@H](N4CCC[C@H]4CCC(N)=O)[C@H](C)C3)cnc12,IC50,[3],37 nM
CC(c1ccc(Cl)cc1Cl)n1ncc2ncc(C3=CCN(C(=O)[C@H]4CCCCN4)CC3)nc21 (stereo not given in full),IC50,[3],275 nM
same,bioavailability,[4],25%
CC1CN(c2cnc3c(C(N)=O)nn(C(C)c4ccc(Cl)cc4Cl)c3n2)CCC1N1CCCCC1 (stereo not given),AUC(0-inf),[1],82 ng·h/mL
same,CLH,[2],101.7 mL/min/kg
same,IC50,[3],228 nM
CC(c1ccc(Cl)cc1Cl)n1ncc2ncc(N3CCC(N4CCCCC4)CC3)nc21 (stereo not given),IC50,[3],2580 nM
C[C@@H]1CC(c2cnc3c(C#N)nn([C@H](C)c4ccc(Cl)cc4Cl)c3n2)=CC[C@@H]1N1CCC[C@H]1C(F)(F)F,IC50,[3],> 5000 nM
CC1CN(c2cnc3c(C#N)nn(C(C)c4ccc(Cl)cc4Cl)c3n2)CCC1N1CCCCC1 (stereo not given),AUC(0-inf),[1],82 ng·h/mL
same,CLH,[2],101.7 mL/min/kg
same,IC50,[3],251 nM
Cc1nn([C@H](C)c2ccc(Cl)cc2Cl)c2nc(N3CC[C@@H](N4CCCCC4)[C@@H](C)C3)cnc12,IC50,[3],803 nM
C[C@@H]1CC(c2cnc3c(C#N)nn([C@H](C)c4ccc(Cl)cc4Cl)c3n2)=CC[C@@H]1N1CCC[C@H]1C,bioavailability,[5],27%
same,IC50,[3],34 nM
same,Vd,[6],4.9 L/kg
same,remaining at 1 h,[7],72%
same,remaining at 1 h,[8],86%
same,clearance,[9],1.17 mL/min/kg
same,half-life,[10],30.3 h
Cc1nn([C@H](C)c2ccc(Cl)cc2Cl)c2nc(N3CC[C@H](N4CCC[C@H]4CCS(N)(=O)=O)[C@H](C)C3)cnc12,IC50,[3],32 nM
C[C@@H](Nc1cncc(C2=CCN(C(=O)[C@H]3CCCCN3)CC2)n1)c1ccc(Cl)cc1Cl,IC50,[3],54 nM
same,bioavailability,[4],7%
